The sample as a whole holds a higher share of hits than the screen did.
T cruzi inh = T. cruzi replication inhibition | T. cruzi beta-gal in NIH3T3, luminescence, 90 h | inhibition, % (concentration not given with the values) | 300,000 compounds, 1.4% hits;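 active = mean inhibition across valid replicates above about 55%, limit read from the data; inconclusive = mean below that limit but half or more replicates reach it; inactive = mean below it, under half of replicates reach it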;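 also: signal also drops with host cell toxicity which is not excluded here; 0% = plate median of DMSO wells and 100% = zero luminescence signal; higher percent means less beta-gal luminescence so fewer parasites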
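Incubation – ≥90 h infection period, 3 h prior cell attachment · System – NIH/3T3 fibroblasts plus reporter T. cruzi · Doses – compound pinned at 50 nL/well, DMSO · Read-out basis – percent inhibition of parasite-derived β-gal signal · Signal – luminescent β-galactosidase signal after 60 min lysis · Also added – 5000 T. cruzi trypomastigotes/well · Medium – Low-serum DMEM with 2% FBS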
L major viab = Leishmania major promastigote growth inhibition; Leishmania major promastigotes, resazurin fluorescence viability; 200,000 compounds, 9% hits; inhibition, % at 10 µM; in the data active = inhibition above about 50%;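 also: promastigotes grown with compound for 44 hours at 28 °C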
NALP1 yeast inh = NALP1 inhibition | S. cerevisiae NALP1/ASC/caspase-1 growth, X-gal OD620, 72 h | inhibition, % at 10 µM | 280,000 compounds, 0.61% hits; in the data active = inhibition mostly above about 24%, no sharp cut-off; inactive = mostly below about 32%
NALP3 yeast inh = NALP3 inhibition in yeast; Yeast reconstituted NLRP3/ASC/caspase-1, beta-gal luminescence, 24 h; inhibition, % at 10 µM; 330,000 compounds, 0.39% hits;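 active = inhibition of 50% or more; inactive = inhibition below 50%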;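 also: plate controls were induced DMSO wells for no effect and uninduced yeast grown without galactose for full effect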
PolyA inhibitor = yeast polyadenylation inhibition; activity score, % at 12 µM; 300,000 compounds, 0.02% hits; S. cerevisiae SKY197-pL101 polyadenylation reporter, beta-gal luminescence; efflux-impaired pdr1/pdr3 knockout yeast; score 100 = 6 SD above DMSO;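 active = lowest replicate activity score at least 50, where 100 means six control SD above control mean; inconclusive = lowest score under 50 but half or more replicates reach 50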;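 also: yeast exposed to compound for 9 h at 30 °C; higher score means more reporter readthrough which indicates perturbed polyadenylation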
Calb FLC = C. albicans growth modulation with fluconazole | 300,000 compounds, 0.57% hits | AID 1979 | growth inhibition, % (no concentration beside the values) | C. albicans CaCi-2 + fluconazole, Alamar Blue growth, 48 h;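 active = growth inhibition above about 58% in most replicates, limit read from the data, passing the limit was not always enough; inconclusive = exactly half the replicates above a set limit; inactive = most replicates below a set limit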;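 also: all wells also contain fluconazole at 8 µg/ml as a sub-toxic cotreatment; 0% = median of DMSO wells and 100% = median of geldanamycin control wells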
An asterisk follows results filed as active; ? = inconclusive; · = not tested or not shown.

SMILES	T cruzi inh	L major viab	NALP1 yeast inh	NALP3 yeast inh	PolyA inhibitor	Calb FLC
COC(=O)c1ccc(N2CCC(c3cc(-c4ccc(OC)cc4)n[nH]3)CC2)c([N+](=O)[O-])c1	45	21	11	20	9	?
O=C(NCCCCc1ccccc1)c1cccc([N+](=O)[O-])c1	21	21	1	41	-9	-24
O=C(c1ccccc1)c1cccc(NC(=O)c2ccco2)c1	2	97*	2	37	1	-19
O=[N+]([O-])c1ccc(Cl)cc1NCCCN1CCOCC1	15	59*	22	6	·	·
COc1cccc2cc(C(=O)C3=C(O)C(=O)N(CCCN4CCOCC4)C3c3ccncc3)oc12 (configuration not stated)	·	-3	·	·	·	·
COC(CN(C(=O)CCl)C(C(=O)NC1CCCC(C)C1C)c1ccc(C)cc1)OC (configuration not stated)	-9	100*	19	12	-7	-29
CCNC(=O)/C(C#N)=C/c1c(N(Cc2ccccc2)Cc2ccccc2)nc2ccccn2c1=O	17	56*	4	10	12	-24
COc1cccc(-n2nnc(S(=O)(=O)c3ccc(C)cc3)c2N)c1	16	2	5	13	-7	-2
COc1ccc(-c2c[n+](CC(=O)OC3CC(C)CCC3C(C)C)c3n2CCC3)cc1 (configuration not stated)	49	100*	-4	18	16	88*
CCCNC(=O)c1c(N)n(-c2ccc3c(c2)OCO3)c2nc3ccccc3nc12	-6	-3	1	23	-4	3
Fc1ccc(N2CCN(Cc3c[nH]c4ccccc34)CC2)cc1	73*	·	·	26	7	-17
N#Cc1ccc(CSc2nnc(COc3ccccc3)n2-c2ccccc2)cc1	28	12	-14	16	0	-1
COCCCNc1nc(SCc2ccccc2)nc2sc3c(c12)CCC3	25	6	-2	8	-14	19
N#C/C(=C/c1ccco1)c1nc2ccccc2s1	-4	57*	39	36	-19	1
Fc1ccc2[nH]c3c(N4CCc5ccccc5C4)ncnc3c2c1	19	·	6	16	17	-18
O=C(CCS(=O)(=O)c1ccc(Br)cc1)NCc1ccc(F)cc1	-1	·	28	17	-6	34
CCCN1C/C(=C/c2ccc3c(c2)OCO3)C(=O)/C(=C/c2ccc3c(c2)OCO3)C1	-2	100*	35	18	-11	-31
COc1ccc(N2CCN(CCNS(=O)(=O)c3ccc(C)cc3)CC2)cc1	-13	·	2	11	0	26
COc1ccc(-n2cnnc2SCC(=O)Nc2ccccc2F)cc1	-6	·	34	10	4	-7
O=C([O-])c1cc(-c2ccccc2)cc(-c2ccccc2)[n+]1Cc1ccccc1	44	·	·	1	-6	1
O=C(NN(C(=O)C1CC1)c1nc2ccccc2s1)C1CC1	-7	-6	22	3	13	2
COc1ccc(S(=O)(=O)N2CCCN(CCC(=O)Nc3cccc(C(F)(F)F)c3)CC2)cc1	·	100*	4	17	·	·
Cn1c(=O)c2ccccc2n2c(CCl)nnc12	-11	·	16	7	9	-5
Cn1c(N=Nc2ccccc2)nc2ccccc21	5	53*	42	23	-13	40
Cc1ccc(OCC(=O)N/N=C/c2ccccc2)c([N+](=O)[O-])c1	-8	4	-1	·	4	-7
SMILES	T cruzi inh	L major viab	NALP1 yeast inh	NALP3 yeast inh	PolyA inhibitor	Calb FLC
CCN1CCCC1CNC(=O)c1cc2c(-c3ccc(Cl)cc3)nn(C)c2s1 (configuration not stated)	30	100*	-12	-3	19	4
CC(=O)Nc1cc(S(=O)(=O)Nc2ccccc2C)c(C)cc1C	3	-1	-14	-1	12	-14
O=C(CCc1ccccc1)NNC(=O)c1ccccc1C(=O)O	4	60*	30	8	13	-1
CCC1Oc2ccc(C)cc2N(CC(=O)NCCN2CCOCC2)C1=O (configuration not stated)	-2	·	14	15	-3	1
COc1ccc(CNc2oc(COc3ccc(Cl)cc3)nc2C#N)cc1	66*	-5	7	22	-7	-3
O=[N+]([O-])c1ccc(CN2CCN(c3ccc(Cl)cc3)CC2)o1	59*	·	18	16	-10	10

Screening results (PubChem BioAssay)
